Screens from PubChem BioAssay.
Most compounds without a hit are left out; they make up all but 0.7% or so of the library.
Xi reactivation = activators of X-chromosome reactivation in mouse fibroblasts; activation, % at 7.58 µM; XiGFP mouse fibroblasts, % GFP-positive cells imaging, 3 d; cells co-treated with 5-aza-dC sensitizer; scaled so ellipticine positive control = 100%; AID 743238; 0.055% of 360,000 active;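 active = mean normalized replicate activation at least 10% and every replicate at or above 10%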;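 note: 0% = median of on-plate neutral control wells and 100% = ellipticine 6 µM median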
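System: 68-5-11 XiGFP fibroblast line | Buffer or medium: DMEM containing 5-aza-dC | Compound: Single point | Times: Compounds 3 days, fix/stain 15 min at room temperature | Benchmarks: Positive control ellipticine, 6 µM final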
CaV13 FRET inh = Primary screen for inhibitors of IQ motif and Ca2+-dependent inactivation inhibitor domain binding in CACNA1D, Förster resonance energy transfer in living cells, …. AID 743397. 0.098% of 340,000 active. inhibition, % at 12.3 µM. HEK cells, CFP/YFP FRET ICDI-IQ, plate reader, 10 min; percent FRET-ratio fall versus neutral wells;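 active = mean replicate inhibition of at least 30% and at least 1% of replicates passing that level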;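 note: 0% = median of the neutral control wells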
Vif inh = blocks HIV Vif function | HEK293T cells, Vif self-association by quenched fluorescence, imaging, 24 h | inhibition, % at 7.49 µM | 0.35% of 340,000 active | AID 602346; in the data active = inhibition above about 50%, passing the limit was not always enough
NPR2 activator = GC-B (human) receptor activation; HEK293-GC-B cells, CNP EC30, cGMP TR-FRET; 0% at EC30 CNP, 100% saturating CNP; activation, % at 10 µM; 0.11% of 370,000 active; AID 1920062;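 active = activation at 10 µM reaching about 35% in either raw or pattern-adjusted values, limit read from the data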
Target sequence (P20594 whole entry, looked up): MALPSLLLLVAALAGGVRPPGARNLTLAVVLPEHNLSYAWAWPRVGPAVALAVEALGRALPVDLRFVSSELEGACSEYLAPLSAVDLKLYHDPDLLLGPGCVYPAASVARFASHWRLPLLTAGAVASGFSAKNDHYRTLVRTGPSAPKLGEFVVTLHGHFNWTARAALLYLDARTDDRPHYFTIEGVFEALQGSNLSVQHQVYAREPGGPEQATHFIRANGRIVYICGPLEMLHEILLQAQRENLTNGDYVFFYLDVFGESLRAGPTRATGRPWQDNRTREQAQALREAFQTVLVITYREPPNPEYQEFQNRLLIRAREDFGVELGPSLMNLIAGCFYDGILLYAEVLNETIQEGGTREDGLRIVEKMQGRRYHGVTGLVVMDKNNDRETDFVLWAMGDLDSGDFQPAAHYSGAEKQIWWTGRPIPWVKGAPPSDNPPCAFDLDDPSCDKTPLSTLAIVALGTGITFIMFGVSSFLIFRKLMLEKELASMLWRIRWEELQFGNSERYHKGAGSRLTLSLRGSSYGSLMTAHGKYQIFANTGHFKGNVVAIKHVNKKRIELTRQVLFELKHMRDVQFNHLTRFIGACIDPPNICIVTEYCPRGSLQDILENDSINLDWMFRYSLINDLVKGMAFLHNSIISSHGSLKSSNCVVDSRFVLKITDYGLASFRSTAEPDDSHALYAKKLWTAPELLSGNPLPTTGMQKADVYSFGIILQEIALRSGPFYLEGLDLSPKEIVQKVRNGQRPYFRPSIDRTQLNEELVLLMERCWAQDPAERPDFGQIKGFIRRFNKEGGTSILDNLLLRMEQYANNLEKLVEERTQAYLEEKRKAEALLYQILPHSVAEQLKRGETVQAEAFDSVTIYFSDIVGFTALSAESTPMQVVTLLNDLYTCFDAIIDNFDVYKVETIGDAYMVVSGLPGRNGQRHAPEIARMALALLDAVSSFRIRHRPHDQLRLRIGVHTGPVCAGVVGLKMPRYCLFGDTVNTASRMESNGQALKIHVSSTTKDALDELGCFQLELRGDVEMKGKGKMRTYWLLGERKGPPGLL
NPR1 activator = GC-A (human) enzyme activation. P16066. HEK293 GC-A cells, cGMP TR-FRET, EC30 ANP; 0% at EC30 ANP, 100% saturating ANP. activation, % at 10 µM. 0.14% of 370,000 active. AID 1671463; in the data active = activation above about 40%
Glyco luc inh = N-linked glycosylation inhibition; D54 ERlucT glycosylation luciferase reporter, 24 h; percent of 100 nM tunicamycin response; reporter increase, % at 12.5 µM; 0.23% of 360,000 active;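 active = mean luciferase reporter signal, scaled so untreated is 0 and the glycosylation-blocking control 100, at or above a set limit in every replicate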;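 note: luciferase carries N-glycosylation sites so blocking glycosylation raises the light; 0% = median of neutral control wells and 100% = median of 100 nM tunicamycin wells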
* marks the source's active call; other numbers are inactive results.

What do the screens show for `O=[N+]([O-])c1cccc(N/N=C/c2cccc(O)c2O)c1`?
Xi reactivation: 0.0; CaV13 FRET inh: 6.4; Vif inh: 63.8*; NPR2 activator: -2.5; NPR1 activator: -1.9; Glyco luc inh: -5.9

How did CCOc1ccc2nc(NCCCNS(=O)(=O)c3ccc(F)cc3)c(C#N)cc2c1 do in these assays?
CaV13 FRET inh: 33.0*; Vif inh: -6.3; NPR2 activator: 1.9; NPR1 activator: 2.5; Glyco luc inh: -4.4

Results for COc1ccc2c(c1)OC[C@H]1[C@H]2N2C(=O)c3ccc(C)cc3NC(=O)[C@@]2(C)[C@H]1c1ccccc1 ?
Xi reactivation: 0.5; CaV13 FRET inh: -7.2; Vif inh: 1.8; NPR2 activator: 6.9; NPR1 activator: -2.4; Glyco luc inh: 47.9*

Results for CCC(=O)N1C[C@@H](C)[C@H](OC)CN(C)C(=O)c2cc(NC(=O)CC(F)(F)F)ccc2OC[C@@H]1C ?
Xi reactivation: 0.4

What do the screens show for `O=[N+]([O-])c1ccc(N2N=C(c3ccccc3)CC2c2ccccc2O)cc1` (stereo not drawn)?
Xi reactivation: 32.3*; CaV13 FRET inh: -9.8; Vif inh: 6.9; NPR2 activator: 1.3; NPR1 activator: -3.0; Glyco luc inh: -1.7

What do the screens show for `C[N+]1(CCC(=O)c2ccccc2)CCCCC1`?
Xi reactivation: 0.2; CaV13 FRET inh: -6.6; Vif inh: 8.1; NPR2 activator: 0.1; NPR1 activator: 72.5*; Glyco luc inh: -1.4

Results for Clc1ccc2oc(-c3ccccc3)cc(=NCCCN3CCOCC3)c2c1 ?
Xi reactivation: 0.1; CaV13 FRET inh: -4.4; Vif inh: 7.1; NPR2 activator: -5.3; NPR1 activator: 5.2; Glyco luc inh: 3.6

How did Cc1noc(C)c1NC(=O)Nc1ccc2c(c1)CC(=O)N([C@@H](C)CO)C[C@H](C)[C@H](CN(C)S(=O)(=O)c1ccc(Cl)cc1)O2 do in these assays?
Xi reactivation: 0.0

What do the screens show for `Cc1ccccc1N1CCN(Cc2nc(Cc3ccccc3)no2)CC1`?
Xi reactivation: 0.1; CaV13 FRET inh: -1.7; Vif inh: -2.9; NPR2 activator: 7.8; NPR1 activator: 1.2; Glyco luc inh: -0.4

Results for O=C(CCCSc1nc2ccccc2c(=O)[nH]1)c1ccccc1 ?
Xi reactivation: -0.1; CaV13 FRET inh: -4.5; Vif inh: 51.7*; NPR2 activator: -2.7; NPR1 activator: -1.3; Glyco luc inh: -1.0

How did O=C(C[C@H]1CC[C@@H]2[C@H](COC[C@@H](O)CN2CC2CCCC2)O1)NCC1CC1 do in these assays?
Xi reactivation: 0.2

What do the screens show for `c1ccc2[nH]c3cc4ncnc4cc3nc2c1`?
Xi reactivation: 0.0; CaV13 FRET inh: -309.3; Vif inh: 0.4; NPR2 activator: -8.3; NPR1 activator: -8.4; Glyco luc inh: 26.1*

How did Cn1cnc([N+](=O)[O-])c1Sc1nc2ccccc2[nH]1 do in these assays?
Xi reactivation: 0.4; CaV13 FRET inh: -4.5; Vif inh: 4.6; NPR2 activator: -0.9; NPR1 activator: 3.9; Glyco luc inh: 29.3*

What do the screens show for `O=C(CCCCCn1c(=S)[nH]c2ccc(N3CCOCC3)cc2c1=O)NCc1ccccc1Cl`?
Xi reactivation: 0.0; CaV13 FRET inh: -3.5; Vif inh: active; NPR2 activator: -2.8; NPR1 activator: 0.9; Glyco luc inh: -3.4

How did CO[C@@H]1CN(C)C(=O)c2ccc(NC(=O)Nc3ccc(F)cc3)cc2OC[C@@H](C)N(C(=O)c2cnccn2)C[C@H]1C do in these assays?
Xi reactivation: -0.5

Results for O=C(CSc1nc2ccccc2c(=O)[nH]1)c1ccccc1 ?
CaV13 FRET inh: -7.7; Vif inh: -2.6; NPR2 activator: 0.4; NPR1 activator: -2.5; Glyco luc inh: -0.7

Results for O=C(CSc1ccccc1)Nc1ccc(-c2nc3ccccc3[nH]2)cc1 ?
Xi reactivation: 0.0; CaV13 FRET inh: -4.6; Vif inh: -0.9; NPR2 activator: -0.6; NPR1 activator: 1.0; Glyco luc inh: 9.3

What do the screens show for `COc1ccc(C(=O)/C=C\c2ccc(NC(=O)c3cccs3)cc2)cc1`?
CaV13 FRET inh: -4.6; Vif inh: 3.4; NPR2 activator: 2.5; NPR1 activator: 0.4; Glyco luc inh: 48.1*

How did COc1ccc(NC(=O)c2cc(S(=O)(=O)N(C)C)ccc2N2CCCC2)cc1Cl do in these assays?
Xi reactivation: 0.4; CaV13 FRET inh: -2.5; Vif inh: 3.0; NPR2 activator: 16.3; NPR1 activator: 9.1; Glyco luc inh: 36.5*

Results for COCC(=O)N1CC2(C1)[C@H](c1ccc(-c3ccccc3)cc1)[C@@H](CO)N2C(C)=O ?
Xi reactivation: 0.1

How did Oc1cccc(Nc2nc(O)c(/C=C3\C=Nc4ccccc43)s2)c1 do in these assays?
Xi reactivation: 0.1; CaV13 FRET inh: -5.7; Vif inh: 56.8*; NPR2 activator: -1.3; NPR1 activator: -6.9; Glyco luc inh: 0.4

Results for COc1cc(F)ccc1-c1csc(C(NC(C)=O)c2cccc(F)c2)n1 (stereo not drawn) ?
Xi reactivation: 0.2; CaV13 FRET inh: -4.8; Vif inh: 0.0; NPR2 activator: -15.9; NPR1 activator: -5.6; Glyco luc inh: 57.7*

What do the screens show for `C[C@H]1CN(S(=O)(=O)C(C)(C)C)[C@H](CCO)/C1=C\c1ccccc1`?
Xi reactivation: 0.3; CaV13 FRET inh: -2.4; Vif inh: 2.4; NPR2 activator: 4.5; NPR1 activator: 4.0; Glyco luc inh: -1.4

How did O=C(COc1ccccc1)N(Cc1ccco1)c1ccc(O)cc1 do in these assays?
CaV13 FRET inh: -0.2; Vif inh: 21.6; NPR2 activator: -3.5; NPR1 activator: -5.3; Glyco luc inh: -1.8

Results for COc1ccc(NC(=O)N(C)C[C@H]2OCCCC[C@H](C)Oc3ccc(NS(=O)(=O)c4c(C)noc4C)cc3C(=O)N([C@@H](C)CO)C[C@H]2C)cc1 ?
Xi reactivation: 0.0

How did CC(C)N(CC(=O)Nc1ccc(Cl)cc1C(F)(F)F)C(=O)CCl do in these assays?
Xi reactivation: 0.0; CaV13 FRET inh: -2.5; Vif inh: -0.6; NPR2 activator: 5.3; NPR1 activator: 3.4; Glyco luc inh: 33.9*

Results for Cc1nn(Cc2c(Cl)cccc2Cl)c(C)c1NC(=O)c1cnn2c(C(F)F)cc(-c3ccccc3)nc12 ?
CaV13 FRET inh: -4.2; Vif inh: 104.0*; NPR2 activator: 1.2; NPR1 activator: -2.4; Glyco luc inh: 0.5

What do the screens show for `COc1cccc(S(=O)(=O)Nc2ccc3c(c2)C(=O)N(C)[C@@H]2CC[C@@H](CC(=O)O)O[C@@H]2CO3)c1`?
Xi reactivation: 0.1

How did O=C(C[C@@H]1C=C[C@H](NC(=O)C2CCOCC2)[C@@H](CO)O1)NCc1ccccc1Cl do in these assays?
Xi reactivation: 1.0

What do the screens show for `COc1cc(OC)c(C(=O)C=Cc2ccc(OC)c(OC)c2)c(OC)c1`?
Xi reactivation: 0.1; CaV13 FRET inh: -7.1; Vif inh: 2.1; NPR2 activator: 4.2; NPR1 activator: 8.7; Glyco luc inh: -3.7
